Compound activity deposited in PubChem by several laboratories.
Rows were chosen to be rich in hits. Some 1.2% of all compounds tested hit in one or more screens of this group.
NPR2 activator = GC-B (human) receptor activation; P20594; HEK293-GC-B cells, CNP EC30, cGMP TR-FRET; 0% at EC30 CNP, 100% saturating CNP; activation, % at 10 µM; 370,000 compounds, 0.11% hits;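 active means activation at 10 µM reaching about 35% in either raw or pattern-adjusted values, limit read from the data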
Target sequence (P20594 whole entry, looked up): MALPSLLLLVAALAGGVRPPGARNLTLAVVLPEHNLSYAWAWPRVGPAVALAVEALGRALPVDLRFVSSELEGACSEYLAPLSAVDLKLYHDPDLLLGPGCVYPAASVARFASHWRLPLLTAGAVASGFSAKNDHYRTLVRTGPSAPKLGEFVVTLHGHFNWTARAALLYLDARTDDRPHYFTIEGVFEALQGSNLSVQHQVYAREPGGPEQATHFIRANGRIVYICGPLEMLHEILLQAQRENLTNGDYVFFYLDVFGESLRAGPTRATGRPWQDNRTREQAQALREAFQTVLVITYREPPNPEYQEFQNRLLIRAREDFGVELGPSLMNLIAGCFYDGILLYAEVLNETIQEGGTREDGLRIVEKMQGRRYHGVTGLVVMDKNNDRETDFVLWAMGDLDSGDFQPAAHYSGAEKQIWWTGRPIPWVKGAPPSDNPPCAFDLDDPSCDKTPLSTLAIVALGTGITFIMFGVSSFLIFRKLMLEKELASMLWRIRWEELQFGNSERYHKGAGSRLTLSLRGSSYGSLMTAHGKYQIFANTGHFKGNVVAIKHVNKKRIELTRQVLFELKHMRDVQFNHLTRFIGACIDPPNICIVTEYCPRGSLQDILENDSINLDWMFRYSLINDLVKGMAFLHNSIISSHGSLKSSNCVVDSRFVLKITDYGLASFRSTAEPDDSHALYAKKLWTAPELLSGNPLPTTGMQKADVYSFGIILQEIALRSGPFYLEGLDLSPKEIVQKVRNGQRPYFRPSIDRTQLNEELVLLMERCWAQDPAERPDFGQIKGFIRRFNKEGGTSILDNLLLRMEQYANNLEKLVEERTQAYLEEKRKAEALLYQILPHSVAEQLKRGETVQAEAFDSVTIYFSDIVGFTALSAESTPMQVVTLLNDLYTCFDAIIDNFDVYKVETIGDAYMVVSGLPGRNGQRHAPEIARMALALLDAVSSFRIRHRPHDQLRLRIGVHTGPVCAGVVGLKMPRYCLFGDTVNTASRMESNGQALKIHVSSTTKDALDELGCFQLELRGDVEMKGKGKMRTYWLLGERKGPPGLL
ASAP1 inh = inhibitors of human ASAP1 ArfGAP activity; Q9ULH1; ASAP1-stimulated ARF1 GTP hydrolysis, GDP FP detection; inhibition, % at 16.5 µM; 360,000 compounds, 0.19% hits; in the data active means inhibition above about 25%;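 further: 0% = vehicle with enzyme and substrate and 100% = no enzyme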
GC-A act = GC-A (human) enzyme activation. HEK293 GC-A cells, cGMP TR-FRET, EC30 ANP; 0% at EC30 ANP, 100% saturating ANP. P16066. activation, % at 10 µM. 370,000 compounds, 0.14% hits; in the data active means activation above about 40%
Fh CTSL1 inh = blocks F. hepatica cathepsin L1 in PFM18AAP counter-screen; AID 1906; inhibition, % at 5.96 µM; recombinant F. hepatica cathepsin L1, Z-Leu-Arg-MCA fluorescence; 300,000 compounds, 0.49% hits;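 active means inhibition above the mean of all tested compounds plus 3 SD, set per screening campaign, cut at about 17% in these data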;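 further: 0% = plate median of test compound wells and 100% = 1 µM Z-Phe-Ala-diazomethylketone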
HCV core dimer = HCV core protein dimerization inhibition | TR-FRET GST/Flag-core106 dimerization, 1536-well | AID 1899 | inhibition, % at 5 µM | 300,000 compounds, 0.33% hits;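 active means inhibition above the mean of all tested compounds plus 3 SD, set per screening campaign, cut at about 45% in these data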
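assay system = GST-tagged and Flag-tagged HCV core protein residues 1-106 | controls = unlabelled core106 and no-GST-core106 wells | incubation = compound-protein-antibody incubation 4 h at 22.5 °C | probe or stimulus = Eu donor and XL665 acceptor anti-tag antibodies | read-out = % inhibition based on acceptor/donor emission ratio | signal = TR-FRET 671 and 617 nm emission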
ARFGAP1 inhibitor = inhibitors of rat ARFGAP1 | AID 651572 | 360,000 compounds, 0.26% hits | inhibition, % at 16.5 µM | Arfgap1-stimulated ARF1 GTP hydrolysis, GDP FP detection | Q62848;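 active means inhibition above a per-plate limit, mean inhibition of low control wells plus 3 SD, cut at about 25% in these data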;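 further: 0% = DMSO wells with enzyme and 100% = wells lacking Arfgap1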
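Assay system: Rat Arfgap1 GAP domain (His6, aa 1-136), purified enzyme | Buffer or medium: HEPES 25 mM pH 7.5, NaCl 150 mM, MgCl2, DTT | Schedule: GTP hydrolysis reaction 2 h at 25 °C | Signal: FP of antibody-bound GDP Alexa 633 tracer, ex 620/em 688 nm | Measure: Percent inhibition of Arfgap1-stimulated GTP hydrolysis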
ASAP1 GAP conf = ASAP1 inhibition confirmed | shares compounds with ASAP1 inh | ASAP1-stimulated Arf1 GTPase, GDP fluorescence polarization | inhibition, % at 16.5 µM | 620 compounds, 37% hits | AID 624431;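 active means mean inhibition over triplicates exceeds the hit threshold derived for the earlier primary screening run, cut at about 25% in these data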
* marks the source's active call; other numbers are inactive results; . = not tested or not shown.

SMILES	NPR2 activator	ASAP1 inh	GC-A act	Fh CTSL1 inh	HCV core dimer	ARFGAP1 inhibitor	ASAP1 GAP conf
COc1ccc(C(=O)c2c(C)c3cc(C)ccc3n2CC(O)CN2CCOCC2)cc1 (stereo not given)	-10	26*	3	2	-10	-8	1
N/C(=N\OC(=O)c1ccccc1Cl)c1ccc(Cl)cc1	-6	0	6	-5	-3	8	.
COC(=O)C1=C(C(=O)OC)[C@@H]2N(C)c3ccccc3[C@@]23C[C@@H](CO)N(C(=O)c2cccs2)C3=N1	-5	-7	1	-2	1	-14	.
N#Cc1cc2ccc(N3CCOCC3)cc2cc1C#N	-5	30*	1	2	-8	4	6
CCCCNC(=O)NC12CC3CC(CC(C3)C1)C2	2	7	3	-2	1	6	.
CCCCN(Cc1ccco1)C(=O)Cn1ncc2c(=O)oc3ccc(C)cc3c21	-18	30*	-16	6	-13	15	33*
O=C(O)CCc1ccc(-c2ccc(Br)cc2)n1Cc1ccco1	5	-15	-4	-2	23	-2	.
COc1ccc(C(=O)NC(C)c2ccc(-n3ccnc3)cc2)cc1[N+](=O)[O-] (stereo not given)	-5	25*	-6	5	-5	-4	12
Cc1csc(NC(=O)Nc2cccc(Cl)c2)n1	-1	2	2	3	-2	12	.
COc1ccc(C)cc1NC(=O)C(OC(=O)CNC(=O)c1ccc(Oc2ccccc2)cc1)c1ccccc1 (stereo not given)	-6	1	9	16	19	9	.
O=C(NNS(=O)(=O)c1ccc(Cl)cc1)c1cc(-c2ccccc2)nc2ccccc12	-4	28*	-2	-2	5	5	15
Cc1nc2ccc(NC(=O)c3ccc(Cl)c([N+](=O)[O-])c3)cc2s1	2	-12	12	-1	-1	4	.
Cc1ccc(-n2nc3c(c2NC(=O)c2ccco2)CS(=O)C3)cc1 (stereo not given)	-1	25*	2	3	-10	-8	-2
Nc1ccc2c(c1)C(=NO)c1cc([N+](=O)[O-])ccc1-2	-6	26*	3	.	.	-5	18
CCOC(=O)CN1C(=O)C(O)(c2c(C)[nH]c3ccccc23)c2ccccc21 (stereo not given)	-1	10	-6	-2	45	13	.
CSc1ccc(S(=O)(=O)NCCCn2ccnc2)cc1	1	3	0	2	-9	7	.
COc1ccc(S(=O)(=O)N2CCCC2)c(Cl)c1Cl	-1	25*	-9	0	1	5	0
CC[C@]12c3[nH]c4ccccc4c3CCN1C(=O)C(CC(=O)NCc1ccco1)C[C@@H]2C(=O)N1CCN(C(=O)c2ccco2)CC1 (stereo not given in full)	2	-7	0	.	.	-3	.
COc1ccc(N/N=C(\C#N)C(=N)SCc2ccccc2)cc1	-3	26*	0	.	.	5	1
COc1ccc(NC(=O)C2=CC(c3ccc(C)cc3)=NS(=O)(=O)N2C)cc1OC	-7	25*	0	3	-16	3	13
CC(C)NC(=O)c1ccc2c3n(nc2c1)-c1ccc(Cl)cc1CO3	4	31*	5	3	-4	3	7
COCCn1cnc2c(c1=O)c1nc3ccccc3nc1n2/N=C/c1ccc(OC)c(OC)c1	-5	33*	5	8	4	-13	37*
CCc1nnc(NC(=O)C2Cc3ccccc3CN2S(=O)(=O)c2ccc(C)cc2)s1 (stereo not given)	-5	15	-2	-3	41	8	.
COc1ccc(C(=O)CSc2nc(=O)n(Cc3cccnc3)c3c2CCC3)cc1	6	26*	0	.	.	13	2
O=C(NCc1ccccc1)C1CC(=O)N(C2CCCCC2)C1 (stereo not given)	1	-1	-1	-1	11	-4	.
SMILES	NPR2 activator	ASAP1 inh	GC-A act	Fh CTSL1 inh	HCV core dimer	ARFGAP1 inhibitor	ASAP1 GAP conf
COCCn1cnc2c(c1=O)c1nc3ccccc3nc1n2/N=C/c1ccco1	1	-6	9	1	1	2	.
O=C(NCc1ccc(Cl)cc1)c1ccc(OCC2CCCO2)cc1 (stereo not given)	-2	6	0	0	-4	2	.
Cc1ccc(S(=O)(=O)N2CC=C(C(=O)NC3CCCC3)CC2)cc1	7	-1	4	-6	6	5	.
COc1ccc(S(=O)(=O)/N=C2\C=C(Nc3ccc(O)cc3)C(=O)c3ccccc32)cc1	-8	38*	-13	92*	-22	20	25*
C[C@@H](O[Si](c1ccccc1)(c1ccccc1)C(C)(C)C)[C@@H]1NC(=O)[C@@H]2C[C@]3(Br)c4ccccc4N(S(=O)(=O)c4ccccc4)[C@@H]3N2C1=O	1	.	-5	.	.	.	.
CC(=O)Nc1cc(-c2ccc(N3CCN(C)CC3)cc2)cn2c(-c3ccc(F)c(Cl)c3)cnc12	3	0	5	.	.	14	.
Cn1c(=O)cc(SCC(=O)N2CCCC2)c2ccccc21	-2	35*	-4	1	-2	2	3
Cc1sc(NC(=O)CSc2n[nH]c(N)n2)c(C#N)c1C	-3	-10	6	.	.	-3	.
Nc1n[nH]c(N)c1N=Nc1ccc(Cl)cc1Cl	-11	29*	11	0	-11	6	16
Cc1cc(OCC(=O)Nc2ccc3oc(-c4ccncc4)nc3c2)ccc1Cl	-9	28*	-5	0	-28	14	131*
COC(=O)C1CCN(C(=O)COC(=O)c2ccc3[nH]c4c(c3c2)CCCC4)CC1	4	13	4	-4	1	1	.
CCCCNC(=O)NC(C(=O)OC)C12CC3CC(CC(C3)C1)C2 (stereo not given)	1	30*	-6	-1	-2	13	-4
COC(=O)c1cc(NC(=O)c2ccc(Cn3cc(Cl)cn3)o2)cc(C(=O)OC)c1	3	40*	-7	-13	0	0	28*
COc1ccc(CN2C(=O)Cc3c2nc(N)c2c(N)nc(N4CCOCC4)c(C#N)c32)cc1	0	28*	-2	3	12	-4	8
CC1=[N+](C)c2c(ccc3cccnc23)C1(C)C	1	51*	-2	.	.	70*	32*
Cc1cccnc1C(NC(=O)C1CCN(CCOc2ccc(F)cc2)CC1)c1ccc(Cl)cc1 (stereo not given)	-7	3	-7	.	.	-7	.
O=C1C(=C(I)I)c2ccccc2-c2ccccc21	5	38*	7	.	.	-9	-14
Nc1ccc(-c2nc3ccc(N)cc3[nH]2)cc1	-20	-4	-17	8	-17	4	.
CSCCNC(=O)C1(C)CCN1C(=O)CCc1ccccc1 (stereo not given)	7	29*	3	.	.	-5	0
